Assay results published in ChEMBL document CHEMBL5260794, “Synthesis and biological evaluation of a new class of benzothiazines as neuroprotective agents” (Eur J Med Chem, 2017).
The source made the active and inactive calls. The rule behind the calls is not given here.

Assays:
Rattus norvegicus [1] = species: Rattus norvegicus; assay: Inhibition of persistent voltage-dependent sodium current in Wistar rat brain piriform cortex layer at 15 uM by whole cell patch clamp method; format: functional
SH-SY5Y [2] = assay: Neuroprotective activity against 6-OHDA-induced toxicity in human SH-SY5Y cells assessed as reduction in ROS production at 0.1 uM pretreated for 1 hr followed by 6-OHDA challenge measured after 2 hrs by DCFH-DA staining based assay; format: functional, cell-based; conditions: time 3.0 hrs
Rattus norvegicus [3] = species: Rattus norvegicus; assay: Inhibition of transient voltage-dependent sodium current in Wistar rat brain piriform cortex layer assessed as reduction in maximal current amplitude at 5 uM by whole cell patch clamp method; format: functional
Rattus norvegicus [4] = species: Rattus norvegicus; assay: Inhibition of persistent voltage-dependent sodium current in Wistar rat brain piriform cortex layer at 50 uM by whole cell patch clamp method; format: functional
SH-SY5Y [5] = assay: Neuroprotective activity against glutamate-induced toxicity in human SH-SY5Y cells assessed as reduction in ROS production measured after 24 hrs by DCFH-DA staining based assay; format: functional, cell-based; conditions: dose 0.1-10 µM
Outline: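 Human SH-SY5Y neuroblastoma cells were preloaded with DCFH-DA (5 μM, 30 min) and washed in PBS. They were then pretreated for 1 h with compound (0.1-10 μM; DMSO stock diluted in PBS, final DMSO <0.01%) and challenged with glutamate (50 mM). Fluorescence (ex 485/em 535 nm) was read at 24 h and expressed as % inhibition of glutamate-induced ROS. Data are mean ± SEM of 4 experiments run in triplicate or quadruplicate.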

SH-SY5Y [6] = assay: Neuroprotective activity against glutamate-induced toxicity in human SH-SY5Y cells assessed as reduction in cell shrinkage at 10 uM pretreated for 1 hr followed by glutamate challenge measured after 24 hrs by phase-contrast light microscopic analysis; format: functional, cell-based; conditions: time 25.0 hrs
Outline: (§1)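 SH-SY5Y cells attached 24 h, then pretreated 1 h with compound (0.1-10 μM) before glutamate 50 mM for 24 h. Viability by MTT. Morphology under phase-contrast microscope, scored by the USP 28 grade scale (0-4). Mean ± SEM of 4 independent experiments run in triplicate or quadruplicate, ANOVA with Dunnett test.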

Rattus norvegicus [7] = species: Rattus norvegicus; assay: Inhibition of transient voltage-dependent sodium current in Wistar rat brain piriform cortex layer assessed as reduction in maximal current amplitude at 15 uM by whole cell patch clamp method; format: functional
SH-SY5Y [8] = assay: Neuroprotective activity against glutamate-induced toxicity in human SH-SY5Y cells assessed as reduction in sub G0/G1 phase cells at 10 uM pretreated for 1 hr followed by glutamate challenge measured after 24 hrs by propidium staining based flow cytometry; format: functional, cell-based; conditions: time 25.0 hrs
Outline: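 SH-SY5Y cells (2.5 x 10⁵ cells/mL) pretreated 1 h with compound, then given glutamate 50 mM for 24 h. Cells fixed in 70% ethanol (30 min, 4 °C), held at -20 °C for at least 24 h, stained with propidium iodide. Flow cytometry on at least 1x10⁴ cells, cell-cycle phases and sub-G₀/G₁ fraction quantified. 4 independent experiments.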

Rattus norvegicus [9] = species: Rattus norvegicus; assay: Inhibition of transient voltage-dependent sodium current in Wistar rat brain piriform cortex layer assessed as negative shift of inactivation function at 15 uM by whole cell patch clamp method; format: functional
Rattus norvegicus [10] = species: Rattus norvegicus; assay: Inhibition of persistent voltage-dependent sodium current in Wistar rat brain piriform cortex layer at 5 uM by whole cell patch clamp method; format: functional
Rattus norvegicus [11] = species: Rattus norvegicus; assay: Neuroprotective activity against oxygen glucose deprivation/reperfusion-induced Wistar rat cortical brain assessed as reduction in glutamate release by measuring minimal effective concentration; format: functional
Outline: (§2)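 Male Wistar rat cortical slices (400 μm) in oxygenated ACSF, pH 7.4, 1 h at room temperature, then 30 min at 37 °C. OGD for 30 min in glucose-free ACSF with 11 mM sucrose under 95% N₂/5% CO₂. Compound added in the reoxygenation buffer. Glutamate and LDH release measured. Mean ± SEM of at least four experiments, ANOVA with Dunnett test.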

Rattus norvegicus [12] = species: Rattus norvegicus; assay: Inhibition of transient voltage-dependent sodium current in Wistar rat brain piriform cortex layer by whole cell patch clamp method; format: functional
SH-SY5Y [13] = assay: Neuroprotective activity against glutamate-induced toxicity in human SH-SY5Y cells assessed as cell viability at 10 uM pretreated for 1 hr followed by glutamate challenge measured after 24 hrs by MTT assay; format: functional; conditions: time 25 hrs, read-out: Activity; outline: as §1
SH-SY5Y [14] = assay: Neuroprotective activity against glutamate-induced toxicity in human SH-SY5Y cells assessed as reduction in condensed and fragmented nuclei at 10 uM pretreated for 1 hr followed by glutamate challenge measured after 24 hrs by DAPI staining based assay (reference value: 16.9 +/- 1.5%); format: functional, cell-based; conditions: time 25.0 hrs
Outline: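 Cells pretreated 1 h with compound (0.1-10 μM), then glutamate 50 mM for 24 h. DAPI staining; cells with condensed or fragmented nuclei scored as apoptotic, reported as percentage. Mean ± SEM of 4 independent experiments.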

Rattus norvegicus [15] = species: Rattus norvegicus; assay: Neuroprotective activity against oxygen glucose deprivation/reperfusion-induced Wistar rat cortical brain assessed as reduction in LDH release by measuring minimal effective concentration; format: functional; outline: as §2
Rattus norvegicus [16] = species: Rattus norvegicus; assay: Inhibition of high voltage-activated calcium current in Wistar rat brain piriform cortex assessed as time required to inhibit barium current by whole cell patch clamp method; format: functional
Outline: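 Acutely dissociated P15-P22 Wistar rat piriform cortex neurons recorded whole-cell at holding -70 mV. 5 mM Ba²⁺ was the charge carrier, with a Cs methanesulfonate pipette. HVA currents evoked by step or ramp protocols from -60 mV. Compound applied by local perfusion (DMSO 0.02-0.67%). Peak I_Ba amplitude tracked over time, and concentration-response fitted with the sum of two Hill functions.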

CCN(CC)/C(C)=N/C1=Nc2ccccc2CS1 was tested, and the inhibition in vivo at 15 µM (Rattus norvegicus [1]) was 77%, the Activity (SH-SY5Y [2]) was “Active” and the inhibition in vivo at 5 µM (Rattus norvegicus [3]) was 26.4%. The inhibition in vivo at 50 µM (Rattus norvegicus [4]) was 91.8%, the Activity (SH-SY5Y [5]) was “Dose-Dependent Effect” and the Activity (SH-SY5Y [6]) was “Active”. The inhibition in vivo at 15 µM (Rattus norvegicus [7]) was 24.2%, the Activity (SH-SY5Y [8]) was “Active” and the Activity (Rattus norvegicus [9]) was 11.8 mV. For the same molecule, the inhibition in vivo at 5 µM (Rattus norvegicus [10]) was 70.7%, the MEC (Rattus norvegicus [11]) was 0.1 µM and the inhibition (Rattus norvegicus [12]) was “Dose-Dependent Effect”. For the same molecule, the viability at 10 µM (SH-SY5Y [13]) was 65%, the Activity (SH-SY5Y [14]) was “Active” and the MEC (Rattus norvegicus [15]) was 0.1 µM.

CCCN(CCC)/C(C)=N/C1=Nc2ccccc2CS1 was tested, and the Activity (SH-SY5Y [2]) was “Active”, the Activity (SH-SY5Y [5]) was “Dose-Dependent Effect” and the Time (Rattus norvegicus [16]) was 128.2 ms. For the same molecule, the Activity (SH-SY5Y [6]) was “Active”, the Activity (SH-SY5Y [8]) was “Active” and the MEC (Rattus norvegicus [11]) was 1 µM. For the same molecule, the viability at 10 µM (SH-SY5Y [13]) was 65%, the Activity (SH-SY5Y [14]) was “Active” and the MEC (Rattus norvegicus [15]) was 0.1 µM.
